{"source": "ChEMBL document CHEMBL2346499", "about": "“Small molecule modulators of Wnt/β-catenin signaling” (Bioorg Med Chem Lett, 2013)", "note": "Active and inactive are the calls of the source. No cut-off for these calls is given here.", "data": [{"tested_on": "not listed separately", "assay": "Induction of Wnt3A/beta-catenin signaling in HEK293 cells after 8 hrs by TOPflash reporter assay", "type": "cell-based", "details": "Homo sapiens", "how_it_was_run": "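HEK293 cells carrying TOPflash reporter, treated with or without Wnt3A conditioned medium (5% as reference sample) plus compound at the indicated concentrations for 8 hrs; luciferase read as relative luciferase units; significance versus Wnt3A-only sample by t test.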", "values": [{"smiles": "O=C(Nc1ccc(NS(=O)(=O)c2ccc(Cl)cc2)cc1Cl)c1cc(Cl)ccc1O", "Activity": "Dose-dependent effect"}]}, {"target": "Frizzled-1 (Homo sapiens) (UniProt Q9UP38)", "sequence (Q9UP38 70-647 limits assumed)": "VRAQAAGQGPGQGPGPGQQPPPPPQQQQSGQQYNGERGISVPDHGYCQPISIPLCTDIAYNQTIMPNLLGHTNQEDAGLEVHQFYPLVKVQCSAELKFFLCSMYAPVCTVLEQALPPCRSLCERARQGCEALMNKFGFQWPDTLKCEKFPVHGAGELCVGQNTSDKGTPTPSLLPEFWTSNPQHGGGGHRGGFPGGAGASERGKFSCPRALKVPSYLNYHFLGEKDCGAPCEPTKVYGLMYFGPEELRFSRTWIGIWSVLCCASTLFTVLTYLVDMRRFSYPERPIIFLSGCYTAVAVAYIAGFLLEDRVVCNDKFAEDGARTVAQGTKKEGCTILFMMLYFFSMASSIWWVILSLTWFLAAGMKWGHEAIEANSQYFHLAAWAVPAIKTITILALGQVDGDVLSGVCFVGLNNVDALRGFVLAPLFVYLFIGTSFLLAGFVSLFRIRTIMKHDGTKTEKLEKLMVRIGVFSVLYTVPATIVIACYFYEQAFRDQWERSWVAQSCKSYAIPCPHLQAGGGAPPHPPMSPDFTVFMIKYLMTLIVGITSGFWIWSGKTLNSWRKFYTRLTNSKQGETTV", "assay": "Induction of internalization of Frizzled1-GFP (unknown origin) expressed in human U2OS cells at 12.5 uM after 6 hrs by confocal microscopy", "type": "cell-based", "details": "not given", "values": [{"smiles": "[N-]=[N+]=Nc1ccc(NC(=O)c2cc(Cl)ccc2O)c(Cl)c1", "Activity": "Active"}, {"smiles": "O=C(Nc1ccc([N+](=O)[O-])cc1Cl)c1cccc(Cl)c1", "Activity": "inactive"}, {"smiles": "O=C(Nc1ccc(Br)cc1)c1cc(Br)cc(Br)c1O", "Activity": "inactive"}, {"smiles": "O=C(Nc1cc(Cl)cc(Cl)c1O)c1c(O)c(Cl)cc(Cl)c1Cl", "Activity": "inactive"}, {"smiles": "O=C(Nc1ccc([N+](=O)[O-])cc1Cl)c1cc(Br)ccc1O", "Activity": "Active"}, {"smiles": "O=C(Nc1ccc(Oc2ccc(Cl)cc2)c(Cl)c1)c1cc(I)cc(I)c1O", "Activity": "inactive"}, {"smiles": "[N-]=[N+]=NCCOCCOCCOc1cc([N+](=O)[O-])ccc1NC(=O)c1cc(Cl)ccc1O", "Activity": "Active"}, {"smiles": "COc1cc([N+](=O)[O-])ccc1NC(=O)c1cc(Cl)ccc1O", "Activity": "Active"}, {"smiles": "O=C(Nc1cccc([N+](=O)[O-])c1)c1cc(Cl)ccc1O", "Activity": "inactive"}, {"smiles": "O=C(Nc1ccc([N+](=O)[O-])cc1)c1cc(Br)ccc1O", "Activity": "Active"}, {"smiles": "O=C(Nc1ccc(NS(=O)(=O)c2ccc(Cl)cc2)cc1Cl)c1cc(Cl)ccc1O", "Activity": "inactive"}, {"smiles": "Cc1cc(C(C#N)c2ccc(Cl)cc2)c(Cl)cc1NC(=O)c1cc(I)cc(I)c1O", "note": "(stereo not given)", "Activity": "inactive"}, {"smiles": "O=C(Nc1ccc([N+](=O)[O-])cc1Cl)c1cc(Cl)ccc1O", "note": "[NICLOSAMIDE]", "Activity": "Active"}, {"smiles": "O=C(Nc1ccccc1[N+](=O)[O-])c1cc(Cl)ccc1O", "Activity": "inactive"}, {"smiles": "Nc1ccc(NC(=O)c2cc(Cl)ccc2O)c(Cl)c1", "Activity": "inactive"}, {"smiles": "O=C(Nc1ccc([N+](=O)[O-])cc1)c1cc(Cl)ccc1O", "Activity": "Active"}, {"smiles": "O=C(Nc1ccc([N+](=O)[O-])cc1Cl)c1ccccc1O", "Activity": "Active"}, {"smiles": "O=C(Nc1ccc([N+](=O)[O-])cc1Br)c1ccccc1O", "Activity": "Active"}, {"smiles": "COc1ccc(Cl)cc1C(=O)Nc1ccc([N+](=O)[O-])cc1Cl", "Activity": "inactive"}]}]}
